# Experimental data from PMC4739781 (Journal of materials chemistry. B, Materials for biology …, 2015).
# Where two headings read alike, the source gives them in different places.
# Key:
# [1] = tested on: A549 human lung adenocarcinoma cells; assay: A549 cell cytotoxicity in the dark and after irradiation; format: cell-based; settings: for Phototoxicity Index, PI: ratio of the dark and light A549 EC50 values
# Procedure, shortened: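 A549 cells kept in DMEM with 10% FBS and 1% pen-strep at 37 °C, 5% CO2, below 70% confluence. Seeded at 1,500 cells/well in opti-MEM with 1% serum supreme and 1% pen-strep, then held 6 hrs. Free or CNA-loaded complex was added (0–300 μM or 0–20 μM) in the dark for 18 h. Cells were then irradiated (410 W projector, λ>400 nm filter, 30 sec pulses with 30 sec gaps, 5 min total) or kept dark, and held 72 hrs. Resazurin 73.3 μM for 4 hrs; fluorescence ex 560/em 590 nm; triplicate. PI is dark EC50 over light EC50.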
# [2] = log P by shake flask method; format: physicochemical; settings: Dark (protected from light)
# Procedure, shortened: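 Shake flask method in triplicate, using n-octanol and diH2O mutually pre-saturated (4:1 mixtures, 24 hrs). Protected from light, complex at 200 μM (100 μM for the less water-soluble one) in diH2O was mixed 1:1 with n-octanol (1 mL total). Samples were shaken 10 min and centrifuged at 17,000 × g for 30 sec. Both phases were read by absorbance at the MLCT peak. Photoactivated samples were first irradiated 30 min (20 J/cm², λ>400 nm filter).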
# [3] = Ru complex release from PEG-ASP CNAs by dialysis under sink conditions; format: physicochemical; settings: for Release (%) in the primary phase: two-phase fit
# Procedure, shortened: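 Triplicate dialysis under sink conditions. Loaded CNAs at 100 μg/mL complex in diH2O, either irradiated 3 hrs (200 W, λ>400 nm, 120 J/cm²) or kept dark, in 10,000 MWCO cassettes. Dialysed at 37 °C in the dark against 5 L PBS or 10 mM phosphate buffer without NaCl (pH 6.0 or 7.4). Free complex served as control. Cassette contents were sampled over 0–48 hrs and read by MLCT-peak absorbance. Data were fitted by one-phase exponential regression, or two-phase where that fit better.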
# [4] = Ru complex photoactivation; format: physicochemical; settings: after 30 min irradiation (200 W, λ>400 nm)
# Procedure, shortened: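 Free or CNA-loaded complex in PBS, in a 1 cm quartz cuvette 18 in from a 200 W projector with λ>400 nm cutoff filter. UV/Vis absorbance change was recorded over irradiation time. Photoactivation t1/2 (time for half the spectral change) was obtained by non-linear exponential regression.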
# [5] = target: pUC19 plasmid DNA; assay: DNA agarose gel electrophoresis; format: biochemical
# [6] = tested on: A549 cells; assay: A549 cytotoxicity with exposure limited to 8 hrs, wash, then irradiation; format: cell-based, human; settings: irradiation λ>400 nm, 72 hrs
# Procedure, shortened: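 Free or CNA-entrapped complex was incubated with A549 cells for 8 hrs. Extracellular compound was washed off with fresh media. Cells were irradiated (λ>400 nm), incubated 72 hrs, and viability was read as in the standard assay: 73.3 μM resazurin for 4 hrs, fluorescence ex 560/em 590 nm.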
# [7] = Ru complex loading in PEG-ASP CNAs by UV/Vis absorption at MLCT peak; format: physicochemical; settings: maximum theoretical loading 25 wt %
# Procedure, shortened: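 PEG-ASP(Na⁺) CNAs and Ru complex (theoretical maximum loading 25%) were dissolved in anhydrous DMSO and incubated overnight at room temperature, protected from light. Unbound complex was removed by dialysis (6,000–8,000 MWCO) against diH2O, changed twice daily for 3 days. The product was lyophilized. Loading was quantified by UV/Vis absorbance at each complex's MLCT peak.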
# [8] = air-equilibrated D2O at room temperature; cited from earlier work
# [9] = read-out: EC50 Dark, A549, protected from light, 72 hrs
# [10] = read-out: EC50 Light, A549, 5 min light irradiation (λ>400 nm), 72 hrs
compound,measurement,setting,value
"N.N.[Cl][Pt][Cl] [cisplatin, reference compound]","Phototoxicity Index, PI",[1],1
same,EC50,[1]; [9],2.5 ± 0.6 µM
same,EC50,[1]; [10],2.5 ± 0.6 µM
"[Cl-].[Cl-].[Ru+2].c1ccc(-c2ccnc3c2ccc2c(-c4ccccc4)ccnc23)cc1.c1ccc(-c2ccnc3c2ccc2c(-c4ccccc4)ccnc23)cc1.c1ccc(-c2ccnc3c2ccc2c(-c4ccccc4)ccnc23)cc1 [compound 3, [Ru(dip)3]Cl2]",log P,[2],1.80 ± 0.02
same,Release (%) from PEG-ASP CNAs,"[3]; Dark, PBS (100 mM NaCl), pH 7.4, 37 °C",37.0%
same,Release (%) from PEG-ASP CNAs (total),"[3]; Dark, phosphate buffer 0 mM NaCl, pH 6.0, 37 °C",46.4%
same,Release (%) in the primary phase,"[3]; Dark, phosphate buffer 0 mM NaCl, pH 6.0",45.0%
same,Release (%) from PEG-ASP CNAs (total),"[3]; Dark, phosphate buffer 0 mM NaCl, pH 7.4, 37 °C",51.9%
same,Release (%) in the primary phase,"[3]; Dark, phosphate buffer 0 mM NaCl, pH 7.4",45.2%
same,amount released from PEG-ASP CNAs after 18 hrs,"[3]; after 18 hrs, dark",approximately 20%
same,photo-stability: change of UV/Vis absorbance spectrum,[4],did not change
same,EC50,"[5]; read-out: DNA interaction EC50 (DNA precipitation), protected from light, 40 μg/mL pUC19, 10 mM PB pH 7.4",31.3 to 62.5 µM
same,EC50,"[5]; read-out: DNA interaction EC50 (single strand DNA breaks), after photoactivation (40 J/cm^2, λ>400 nm), 40 μg/mL pUC19",15.6 to 31.3 µM
same,"Phototoxicity Index, PI",[1],>6
same,EC50,[1]; [9],0.6 ± 1.1 µM
same,EC50,[1]; [10],0.1 µM
same,potency when cells were washed after an 8 hr exposure time,[6],remained potent
same,loading efficiency in PEG-ASP CNAs,[7],88%
same,weight % of Ru complex in loaded PEG-ASP CNAs,[7],22 wt %
same,singlet oxygen generation ΦΔ,[8],0.42
"Cc1cccc(-c2cccc(C)n2)n1 [dmbpy, 6,6′-dimethyl-2,2′-bipyridine]",EC50,"[1]; Homo sapiens, A549, read-out: EC50 (ejected ligand cytotoxicity)",80 µM
"O.O.[Cl-].[Cl-].[Ru+2].c1ccc(-c2ccccn2)nc1.c1ccc(-c2ccccn2)nc1 [photoactivated 1, [Ru(bpy)2(H2O)2]Cl2]",Release (%) from PEG-ASP CNAs,"[3]; Photoactivated, PBS (100 mM NaCl), pH 7.4, 37 °C",77.7%
same,Release (%) from PEG-ASP CNAs,"[3]; Photoactivated, phosphate buffer 0 mM NaCl, pH 7.4, 37 °C",65.8%
